# Assays:
# HUVEC = experiment: Cytotoxicity against human HUVEC cells assessed as reduction in cell viability at 10 uM incubated for 48 hrs by MTT assay; assay type: cell-based
# How it was run: (§1)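 Cells plated at 3~5 × 10^3 per well and allowed 24 h before exposure to compound or DMSO (negative control) for 48 h. MTT was added for 4 h, formazan dissolved in DMSO and absorbance read at 490 nm. Inhibition was calculated relative to DMSO and blank.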
# [1] = Cytotoxicity against human HOSEC cells assessed as reduction in cell viability at 10 uM incubated for 48 hrs by MTT assay; assay type: cell-based; conditions: hose
# How it was run: as §1, with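 “h. A2780/T and KB-VIN were grown in DMEM/F12 with 10% FBS, and HUVEC, HOSEC and T29 in RPMI-1640 with 10% FBS, all at 37 °C under 5% CO₂.” for “h.”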
# [2] = Cytotoxicity against human T29 cells assessed as reduction in cell viability at 10 uM incubated for 48 hrs by MTT assay; assay type: cell-based; conditions: t29, 48 h
# How it was run: as §1, with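 “h. A2780/T and KB-VIN were grown in DMEM/F12 with 10% FBS, and HUVEC, HOSEC and T29 in RPMI-1640 with 10% FBS, all at 37 °C under 5% CO₂.” for “h.”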
# A2780/Taxol = experiment: Cytotoxicity against human A2780T cells assessed as reduction in cell viability at 10 uM incubated for 48 hrs by MTT assay; assay type: cell-based
# How it was run: as §1, with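 “h. A2780/T and KB-VIN were grown in DMEM/F12 with 10% FBS, and HUVEC, HOSEC and T29 in RPMI-1640 with 10% FBS, all at 37 °C under 5% CO₂.” for “h.”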
# [3] = Reversal of multidrug resistance activity in P-gp overexpressing human A2780T cells assessed as potentiation of PTX-induced cytotoxicity by measuring reversal ratio at 10 uM incubated for 48 hrs in presence of paclitaxel by MTT assay; assay type: functional, A2780/Taxol
# How it was run: (§2)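 Resistant cells were plated at 3~5 × 10^3 per well, given 24 h, then co-treated with test compound plus a range of anticancer drug concentrations (PTX for A2780/T, VCR for KB-VIN, cisplatin for A2780/CDDP) or DMSO for 48 h. Read-out was by MTT, 4 h at 37 °C, with absorbance at 490 nm. Reversal ratio = IC50 (drug alone) / IC50 (drug with compound).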
# [4] = Reversal of multidrug resistance activity in P-gp overexpressing human KB-VIN cells assessed as potentiation of VCR-induced cytotoxicity by measuring reversal ratio at 10 uM incubated for 48 hrs in presence of VCR by MTT assay; assay type: functional; how it was run: as §2
# [5] = Cytotoxicity against human KB-VIN cells assessed as reduction in cell viability at 10 uM incubated for 48 hrs by MTT assay; assay type: cell-based
# How it was run: as §1, with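 “h. A2780/T and KB-VIN were grown in DMEM/F12 with 10% FBS, and HUVEC, HOSEC and T29 in RPMI-1640 with 10% FBS, all at 37 °C under 5% CO₂.” for “h.”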
# [6] = Reversal of multidrug resistance activity in human A2780/CDDP cells assessed as potentiation of CDDP-induced cytotoxicity by measuring reversal ratio at 10 uM incubated for 48 hrs in presence of CDDP by MTT assay; assay type: functional; how it was run: as §2
smiles,measurement,setting,value
CCc1cc(=O)c2ccc(OC)c(COC(=O)c3cc([N+](=O)[O-])ccc3Cl)c2o1,Activity,HUVEC,Non-Toxic
same,Activity,[1],Non-Toxic
same,Activity,[2],Non-Toxic
same,Activity,A2780/Taxol,Non-Toxic
same,Ratio,[3],57
CCc1cc(=O)c2ccc(OC)c(COC(=O)c3c(F)cccc3F)c2o1,Activity,HUVEC,Non-Toxic
same,Activity,[1],Non-Toxic
same,Activity,[2],Non-Toxic
same,Activity,A2780/Taxol,Non-Toxic
same,Ratio,[3],43
CCc1cc(=O)c2ccc(OC)c(COC(=O)c3ccc(OC)c(OC)c3)c2o1,Activity,HUVEC,Non-Toxic
same,Activity,[1],Non-Toxic
same,Activity,[2],Non-Toxic
same,Activity,A2780/Taxol,Toxic
same,Ratio,[3],260
same,Ratio,[4],105
same,Activity,[5],Non-Toxic
CCc1cc(=O)c2ccc(OC(C)C)c(COC(=O)/C=C/c3ccc(OC)cc3)c2o1,Activity,HUVEC,Non-Toxic
same,Activity,[1],Non-Toxic
same,Activity,[2],Non-Toxic
same,Activity,A2780/Taxol,Non-Toxic
same,Ratio,[3],490
same,Ratio,[4],342
same,Ratio,[6],0.97
same,Activity,[5],Non-Toxic
CCc1cc(=O)c2ccc(OC)c(COC(=O)c3ccccc3[N+](=O)[O-])c2o1,Activity,HUVEC,Non-Toxic
same,Activity,[1],Non-Toxic
same,Activity,[2],Non-Toxic
same,Activity,A2780/Taxol,Non-Toxic
same,Ratio,[3],172
CCc1cc(=O)c2ccc(OC)c(COC(=O)Cc3cc(OC)c(OC)c(OC)c3)c2o1,Activity,HUVEC,Non-Toxic
same,Activity,[1],Non-Toxic
same,Activity,[2],Non-Toxic
same,Activity,A2780/Taxol,Toxic
same,Ratio,[3],54
CCc1cc(=O)c2ccc(OC)c(COC(=O)Cc3ccccc3C)c2o1,Activity,HUVEC,Non-Toxic
same,Activity,[1],Non-Toxic
same,Activity,[2],Non-Toxic
same,Activity,A2780/Taxol,Non-Toxic
same,Ratio,[3],99
CCc1cc(=O)c2ccc(OC)c(COC(=O)c3cccc(N(C)C)c3)c2o1,Activity,HUVEC,Non-Toxic
same,Activity,[1],Non-Toxic
same,Activity,[2],Non-Toxic
same,Activity,A2780/Taxol,Non-Toxic
same,Ratio,[3],484
same,Ratio,[4],234
same,Ratio,[6],0.81
same,Activity,[5],Non-Toxic
CCc1cc(=O)c2ccc(OC(C)C)c(COC(=O)c3cc(OC)c(OC)c(OC)c3)c2o1,Activity,HUVEC,Non-Toxic
same,Activity,[1],Non-Toxic
same,Activity,[2],Non-Toxic
same,Activity,A2780/Taxol,Non-Toxic
same,Ratio,[3],503
same,Ratio,[6],0.99
CCc1cc(=O)c2ccc(OC)c(COC(=O)c3ccc(F)cc3)c2o1,Activity,HUVEC,Non-Toxic
same,Activity,[1],Non-Toxic
same,Activity,[2],Non-Toxic
same,Activity,A2780/Taxol,Non-Toxic
same,Ratio,[3],53
CCc1cc(=O)c2ccc(OC)c(COC(=O)c3cc(OC)c(OC)c(OC)c3)c2o1,Activity,HUVEC,Non-Toxic
same,Activity,[1],Non-Toxic
same,Activity,[2],Non-Toxic
same,Activity,A2780/Taxol,Non-Toxic
same,Ratio,[3],537
same,Ratio,[4],424
same,Ratio,[6],0.81
same,Activity,[5],Non-Toxic
CCc1cc(=O)c2ccc(OC)c(COC(=O)/C=C/c3ccccc3)c2o1,Activity,HUVEC,Non-Toxic
same,Activity,[1],Non-Toxic
same,Activity,[2],Non-Toxic
same,Activity,A2780/Taxol,Non-Toxic
same,Ratio,[3],427
same,Ratio,[4],343
same,Activity,[5],Non-Toxic
CCOc1ccc2c(=O)cc(CC)oc2c1COC(=O)c1cc(OC)c(OC)cc1OC,Activity,HUVEC,Non-Toxic
same,Activity,[1],Non-Toxic
same,Activity,[2],Non-Toxic
same,Activity,A2780/Taxol,Non-Toxic
same,Ratio,[3],457
same,Ratio,[6],0.88
CCc1cc(=O)c2ccc(OC)c(COC(=O)/C=C/c3ccc(OC)cc3)c2o1,Activity,HUVEC,Non-Toxic
same,Activity,[1],Toxic
same,Activity,[2],Toxic
same,Activity,A2780/Taxol,Toxic
same,Ratio,[3],414
same,Ratio,[4],420
same,Activity,[5],Non-Toxic
CCCCCc1ccc(C(=O)OCc2c(OC)ccc3c(=O)cc(CC)oc23)cc1,Activity,HUVEC,Non-Toxic
same,Activity,[1],Non-Toxic
same,Activity,[2],Non-Toxic
same,Activity,A2780/Taxol,Non-Toxic
same,Ratio,[3],173
CCc1cc(=O)c2ccc(OC(C)C)c(COC(=O)c3ccc(C#N)cc3)c2o1,Activity,HUVEC,Non-Toxic
same,Activity,[1],Non-Toxic
same,Activity,[2],Non-Toxic
same,Activity,A2780/Taxol,Toxic
same,Ratio,[3],10
CCc1cc(=O)c2ccc(OC)c(COC(=O)c3ccc(Cl)c([N+](=O)[O-])c3)c2o1,Activity,HUVEC,Non-Toxic
same,Activity,[1],Toxic
same,Activity,[2],Toxic
same,Activity,A2780/Taxol,Non-Toxic
same,Ratio,[3],14
CCc1cc(=O)c2ccc(OC)c(COC(=O)/C=C/c3ccc(Cl)cc3)c2o1,Activity,HUVEC,Non-Toxic
same,Activity,[1],Non-Toxic
same,Activity,[2],Non-Toxic
same,Activity,A2780/Taxol,Non-Toxic
same,Ratio,[3],53
CCc1cc(=O)c2ccc(OC)c(COC(=O)c3cc(OC)c(OC)cc3OC)c2o1,Activity,HUVEC,Non-Toxic
same,Activity,[1],Non-Toxic
same,Activity,[2],Non-Toxic
same,Activity,A2780/Taxol,Non-Toxic
same,Ratio,[3],284
same,Ratio,[4],579
same,Activity,[5],Non-Toxic
CCc1cc(=O)c2ccc(OC)c(COC(=O)c3cccc(OC)c3)c2o1,Activity,HUVEC,Non-Toxic
same,Activity,[1],Non-Toxic
same,Activity,[2],Non-Toxic
same,Activity,A2780/Taxol,Non-Toxic
same,Ratio,[3],147
CCOc1ccc2c(=O)cc(CC)oc2c1COC(=O)c1cc(OC)c(OC)c(OC)c1,Activity,HUVEC,Non-Toxic
same,Activity,[1],Non-Toxic
same,Activity,[2],Non-Toxic
same,Activity,A2780/Taxol,Non-Toxic
same,Ratio,[3],457
same,Ratio,[4],248
same,Ratio,[6],1.05
same,Activity,[5],Non-Toxic
CCc1cc(=O)c2ccc(OC)c(COC(=O)c3ccc(N)c(C)c3)c2o1,Activity,HUVEC,Non-Toxic
same,Activity,[1],Non-Toxic
same,Activity,[2],Non-Toxic
same,Activity,A2780/Taxol,Non-Toxic
same,Ratio,[3],177
CCc1cc(=O)c2ccc(OC)c(COC(=O)c3ccc(C(C)(C)C)cc3)c2o1,Activity,HUVEC,Non-Toxic
same,Activity,[1],Non-Toxic
same,Activity,[2],Non-Toxic
same,Activity,A2780/Taxol,Toxic
same,Ratio,[3],158
CCOc1ccc2c(=O)cc(CC)oc2c1COC(=O)c1ccc(C#N)cc1,Activity,HUVEC,Non-Toxic
same,Activity,[1],Non-Toxic
same,Activity,[2],Non-Toxic
same,Activity,A2780/Taxol,Toxic
same,Ratio,[3],20
CCc1cc(=O)c2ccc(OC)c(COC(=O)c3ccc(Cl)cc3Cl)c2o1,Activity,HUVEC,Non-Toxic
same,Activity,[1],Non-Toxic
same,Activity,[2],Non-Toxic
same,Activity,A2780/Taxol,Non-Toxic
same,Ratio,[3],126
CCc1cc(=O)c2ccc(OC)c(COC(=O)c3ccc(C#N)cc3)c2o1,Activity,HUVEC,Non-Toxic
same,Activity,[1],Toxic
same,Activity,[2],Toxic
same,Activity,A2780/Taxol,Non-Toxic
same,Ratio,[3],8
CCc1cc(=O)c2ccc(OC(C)C)c(COC(=O)/C=C/c3ccccc3)c2o1,Activity,HUVEC,Non-Toxic
same,Activity,[1],Non-Toxic
same,Activity,[2],Non-Toxic
same,Activity,A2780/Taxol,Non-Toxic
same,Ratio,[3],685
same,Ratio,[4],466
same,Ratio,[6],0.81
same,Activity,[5],Non-Toxic
CCc1cc(=O)c2ccc(OC)c(COC(=O)Cc3ccc(Cl)cc3)c2o1,Activity,HUVEC,Non-Toxic
same,Activity,[1],Non-Toxic
same,Activity,[2],Non-Toxic
same,Activity,A2780/Taxol,Non-Toxic
same,Ratio,[3],89
CCc1cc(=O)c2ccc(OC)c(COC(=O)c3ccccc3Br)c2o1,Activity,HUVEC,Non-Toxic
same,Activity,[1],Non-Toxic
same,Activity,[2],Non-Toxic
same,Activity,A2780/Taxol,Toxic
same,Ratio,[3],23
CCCc1ccc(C(=O)OCc2c(OC)ccc3c(=O)cc(CC)oc23)cc1,Activity,HUVEC,Non-Toxic
same,Activity,[1],Non-Toxic
same,Activity,[2],Non-Toxic
same,Activity,A2780/Taxol,Toxic
same,Ratio,[3],36
